Compound activity from PubChem BioAssay.
CAL PDZ FP-1 – human CAL PDZ-peptide interaction inhibition. Q9HD26. inhibition, % at 20 µM. purified CAL PDZ, TMR-peptide fluorescence polarization, 1 h. AID 504414. hit rate 0.02% among 330,000;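 active means highest replicate inhibition of at least 40%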;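 further: plate controls were DMSO neutral control wells for no effect and unlabeled competitor peptide control wells for full effect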
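Material – purified CerCALP PDZ construct · Detection – FP readout, S and P plane fluorescence · Measure – percent inhibition from loss of millipolarization · Controls – unlabelled peptide for full inhibition, DMSO wells as neutral · Probe or stimulus – TMR-labelled reporter peptide T*-PRC34 bound in PDZ groove · Times – 1 h at RT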
CAL PDZ FP-2 – inhibitors of human CAL PDZ peptide binding | Q9HD26 | purified CAL PDZ, TMR-peptide fluorescence polarization, 1 h | inhibition, % at 24.9 µM | hit rate 0.92% among 300,000;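 active means mean inhibition of at least 30% with at least half of replicates also reaching 30%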;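 further: 0% = DMSO neutral control and 100% = excess unlabeled competitor peptide PRC23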
Tn6 DDE FP – DD(E)-Tn6 binding inhibition, primary FP screen; P02675; inhibition, % at 8.3 µM; Fibrin DD(E) TRITC-Tn6 fluorescence polarization displacement; hit rate 0.21% among 370,000;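 active means inhibition above a per-campaign cutoff: mean of compounds within control limits plus 3 SD, cut at about 15% in these data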;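 further: 0% = median of all compound wells on the plate and 100% = blocking peptide control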
ARNT-TACC3 inh – disrupts binding between human ARNT and TACC3. Q9Y6A5. inhibition, % at 9.99 µM. AlphaScreen His-ARNT PAS-B/GST-TACC3 binding, luminescence; TACC3 fragment carries E629A point mutation. hit rate 0.66% among 390,000. AID 623870;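 active means mean inhibition of replicates at least 50% and at least half of replicates each reaching 50%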;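 further: 0% = complete ARNT plus TACC3 wells and 100% = ARNT alone without TACC3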
Tn7 DDE FP – DD(E)-Tn7 binding inhibition, primary FP screen; hit rate 0.13% among 370,000; AID 720508; inhibition, % at 8.3 µM; FP displacement of FITC-Tn7 peptide from fibrin DD(E); 0% = median of compound wells per plate; P02675;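 active means inhibition above the mean of compounds falling within the control limits plus 3 SD of them, cut at about 14% in these data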;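 further: 0% = plate median of compound wells and 100% = 10 µM Aha-Tn7 peptide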
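system = human fibrin DD(E) protein | quantity = DD(E) 2 µM final | medium = Tris/NaCl/CaCl2 buffer, pH 7.8 | also added = labelled Tn7 tracer, 0.1 µM | compound dosing = single point at 8.3 µM | timing = compound with protein 10 min, then 3 h after probe, room temperature | signal = FP measurement | benchmarks = Aha-Tn7 high control | repeats = one replicate per compound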
GRK2 aptamer HTS – blocks RNA aptamer binding to human GRK2; P25098; bead flow cytometry, FAM-aptamer displacement from GRK2; inhibition of aptamer binding, % at 10 µM; hit rate 0.59% among 330,000; AID 488847;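 active means inhibition of aptamer binding above 40%, roughly 3 SD of noise, on plates passing a quality check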;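 further: median bead fluorescence of bound FAM aptamer so fluorescent compounds give negative values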
Target sequence (P25098 whole entry, looked up): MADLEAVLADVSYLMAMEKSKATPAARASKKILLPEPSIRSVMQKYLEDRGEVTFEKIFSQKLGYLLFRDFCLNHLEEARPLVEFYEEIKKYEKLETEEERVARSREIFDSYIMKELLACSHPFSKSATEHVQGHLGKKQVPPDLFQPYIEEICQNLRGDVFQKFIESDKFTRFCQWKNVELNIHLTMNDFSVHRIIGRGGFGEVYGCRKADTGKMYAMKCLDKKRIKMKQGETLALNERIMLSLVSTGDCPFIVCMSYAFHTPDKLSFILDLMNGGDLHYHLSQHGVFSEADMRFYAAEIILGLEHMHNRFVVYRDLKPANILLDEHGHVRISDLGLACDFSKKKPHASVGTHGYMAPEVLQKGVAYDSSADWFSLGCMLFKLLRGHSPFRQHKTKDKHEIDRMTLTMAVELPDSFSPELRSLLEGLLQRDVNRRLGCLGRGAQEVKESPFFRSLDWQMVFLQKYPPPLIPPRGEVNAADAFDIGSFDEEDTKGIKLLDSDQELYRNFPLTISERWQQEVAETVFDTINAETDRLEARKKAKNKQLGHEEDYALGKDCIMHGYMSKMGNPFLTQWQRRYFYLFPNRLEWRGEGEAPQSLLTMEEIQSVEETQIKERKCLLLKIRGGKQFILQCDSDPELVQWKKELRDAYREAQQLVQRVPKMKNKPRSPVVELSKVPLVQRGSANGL
Starred values were filed as active, the others as inactive; / = not tested or not shown; + = active, no number. Sampled rows, rich in hits. Any-hit rate of the full collection: about 1.8%.

SMILES | CAL PDZ FP-1 | CAL PDZ FP-2 | Tn6 DDE FP | ARNT-TACC3 inh | Tn7 DDE FP | GRK2 aptamer HTS
CC(=O)Nc1ccc(NC2=C(Cl)C(=O)c3ccccc3C2=O)cc1 | / | / | 9.8 | / | -6.7 | /
S=C(N/N=C/c1ccc(Br)cc1)N1CCCCC1 | 1.0 | -2.1 | 9.3 | 37.9* | 2.0 | 3.0
Cc1ccc(C)c(NC(=O)CN(C)C(=O)c2ccc3c(=O)n4c(nc3c2)CCC4)c1 | -0.9 | 49.0* | 7.7 | -3.5 | -7.0 | 2.0
Cc1noc(C)c1NC(=O)Nc1ccc2c(c1)C(=O)N([C@@H](C)CO)C[C@@H](C)[C@@H](CN(C)C(=O)Nc1ccc(C(F)(F)F)cc1)O2 | / | / | / | -0.5 | / | /
c1ccc(-c2ccccn2)nc1 | -0.5 | -2.3 | 7.6 | -3.3 | -0.5 | 0.0
O=S(=O)(NCCCc1ccccc1)c1ccccc1 | -1.4 | -2.8 | 4.4 | 1.4 | -9.5 | 0.0
COc1cc(/C=N/N2C(=O)CSC2=S)cc(Br)c1O | -8.6 | 53.3* | -7.5 | 20.5 | -5.6 | /
COC(=O)c1cc(Br)c(=O)n(CCN2CCOCC2)c1 | 0.6 | -2.0 | 0.9 | 2.9 | -6.5 | 0.0
COCCN(C(=O)COC(=O)C1CC1)c1c(N)n(Cc2ccccc2)c(=O)[nH]c1=O | -2.7 | -3.1 | -0.7 | -0.8 | -14.5 | 3.0
COc1ccc(C2=Nn3c(nnc3-c3ccccn3)SC2)cc1OC | 1.4 | 1.7 | 5.2 | 82.9* | -1.3 | 2.0
CCOCCOc1cc(NCc2ccccc2)c2ncn(C(C)C)c2c1 | -2.4 | -2.2 | -8.2 | 19.5* | -6.8 | /
Cc1noc(C)c1COc1ccc(CC(=O)NCCc2ccccc2)cc1 | -0.2 | 108.3* | -4.2 | 0.7 | -6.7 | 1.0
O=[N+]([O-])c1ccc(O)c(/C=N/Nc2nn[nH]n2)c1 | 0.4 | -5.0 | 4.3 | 66.5* | -1.2 | 2.0
CC(NC(=O)c1ccccc1)C(=O)OCn1nnc2ccccc2c1=O (stereo not given) | -1.6 | 2.6 | -1.0 | / | -3.2 | 0.0
Cc1nc2c(=O)[nH]c(=S)[nH]c2[nH]c1=O | -3.0 | 1.1 | -0.1 | 34.7* | 1.7 | /
CCCNC(=O)[C@@H]1[C@@H](CO)[C@@H]2Cn3c(ccc(-c4ccc(C(=O)N(C)C)cc4)c3=O)[C@@H]2N1CCC | / | / | / | -7.6 | / | /
Cc1cc(C(=O)Nc2cccc3c2O[C@@H](CN(C)Cc2ccc(Cl)c(Cl)c2)[C@@H](C)CN([C@@H](C)CO)C3=O)n(C)n1 | / | / | / | 5.6 | / | /
COc1ccc(NC(=O)CCS(=O)(=O)c2ccc3c(c2)NC(=O)C(C)S3)cc1OC (stereo not given) | -1.7 | -3.7 | 4.0 | -0.5 | -1.2 | 0.0
O=C(c1ccccc1)C(CCc1ccccn1)CCc1ccccn1 | 24.0 | 46.6* | -2.7 | 0.7 | -1.4 | /
COCCNC(=O)c1ccc(N2CC3CC(C2)c2cccc(=O)n2C3)c(NC(=O)c2ccc(Br)o2)c1 (stereo not given) | 0.7 | 4.5 | 9.0 | -6.2 | 1.4 | 3.0
O=C(CN1CC(=O)Oc2ccccc21)OCC(=O)c1ccc(Br)cc1 | -0.4 | 7.2 | 1.3 | 71.5* | 1.7 | 0.0
COc1cccc(-c2nnc(NC(=O)CCS(=O)(=O)c3ccc(C)cc3)o2)c1 | -2.4 | -5.8 | 0.3 | 9.8 | 2.7 | 1.0
COc1ccc(NC(=O)Nc2ccc3c(c2)C(=O)N([C@@H](C)CO)C[C@@H](C)[C@@H](CN(C)S(=O)(=O)c2ccc(C)cc2)OCCCC[C@@H](C)O3)cc1 | / | / | / | -101.5 | / | /
COC(=O)C1=CN(Cc2ccc(F)cc2)C=C(C(=O)OC)C1c1cc(OC)c(OC)c(OC)c1 | -3.2 | -4.3 | -0.1 | -31.7 | 3.8 | 0.0
COc1ccc(NC(=O)N2C[C@@H](O)COC[C@@H]3O[C@@H](CC(=O)NC4Cc5ccccc5C4)CC[C@H]32)cc1 | / | / | / | 5.6 | / | /
SMILES | CAL PDZ FP-1 | CAL PDZ FP-2 | Tn6 DDE FP | ARNT-TACC3 inh | Tn7 DDE FP | GRK2 aptamer HTS
O=S1(=O)N=C(N/N=C/c2cccs2)c2ccccc21 | -0.8 | / | 4.0 | 65.5* | 7.8 | 0.0
c1ccc(-c2nc3ccccn3c2NC2CCCC2)nc1 | 0.4 | -0.1 | 1.6 | 63.8* | 2.0 | 2.0
O=C(Nc1ccc(C(=O)N2CCCCC2)cc1)C1CC1 | 0.0 | 41.9* | 5.9 | 19.9 | -3.3 | /
O=c1[nH]nc(N=Nc2c(O)[nH]c3ccc(F)cc23)c(=O)[nH]1 | -4.0 | -1.0 | 7.6 | 63.5* | 6.0 | /
COc1cccc(-c2ccc([C@H]3[C@@H](CO)N4CCCCN(C(=O)c5ccc(F)cc5)C[C@H]34)cc2)c1 | / | / | / | 1.8 | / | /
C[C@]12c3[nH]c4cc(-c5ccco5)ccc4c3CCN1C(=O)[C@@H](CC(=O)NCCCn1ccnc1)C[C@@H]2C(=O)N1CCOCC1 | 0.9 | -6.2 | / | 10.1 | / | 0.0
CC(=O)[C@@]12O[C@]3(COC[C@H](c4ccccc4)N3C1=O)[C@@H]1C(=O)N(c3ccccc3)C(=O)[C@@H]12 | / | / | / | -3.6 | / | /
COc1ccc(NC(=O)N[C@H]2CC[C@H](CCn3cc(-c4ccccc4)nn3)O[C@H]2CO)cc1 | / | / | / | -10.7 | / | /
Cc1c(NC(=S)N/N=C\c2ccccc2O)c(=O)n(-c2ccccc2)n1C | -1.6 | -0.4 | -3.9 | 66.4* | 2.9 | 5.0
Cc1ccsc1C(=O)N1CCC(CO)(Cc2ccccc2)CC1 | -0.7 | / | 4.2 | -3.0 | -2.5 | 2.0
N/C(=N\O)c1ccc(NC(=O)c2ccc(Br)o2)cc1 | -0.2 | 67.4* | 8.2 | 1.2 | -1.9 | 1.0
Cc1cc(N/N=C/c2ccc(O)cc2)nc(NS(=O)(=O)c2ccccc2)n1 | 0.5 | -0.5 | 1.9 | / | -6.2 | 74.0*
Cc1ccc(NC2=C(NCCO)C(=O)c3ccccc3C2=O)cc1 | 1.3 | -1.6 | 5.7 | 47.7* | -2.1 | 2.0
CNc1nc(N)c([N+](=O)[O-])c(Nc2ccccc2)n1 | / | / | -0.2 | / | -0.6 | /
OC(c1ccccc1)C(NCCNCc1ccccc1)c1ccccc1 (stereo not given) | -0.4 | 164.9* | 2.6 | 3.4 | 3.5 | /
Cc1ccc(OCCNC(=O)[C@H]2O[C@@H](n3cnc4c(N)ncnc43)[C@H](O)[C@@H]2O)cc1C | / | / | 3.5 | / | -3.1 | /
N/C(=N\NS(=O)(=O)c1ccccc1)c1ccccn1 | -0.5 | 6.3 | 1.7 | 66.5* | -2.0 | 0.0
CCOC(=O)C1Nc2ccc(C(=O)O)cc2C2C=CCC12 (stereo not given) | / | 43.6* | 2.2 | 9.3 | -4.7 | 22.0
CSCC(O)Cn1ncc2ccccc2c1=O (stereo not given) | -0.6 | 31.3* | 2.7 | -1.3 | -0.9 | 0.0
CC[C@H](C)[C@H]1CNC(=O)C(=O)N1CC1CCN(CC(C)C)CC1 | / | / | -8.9 | / | -6.5 | /
N#Cc1nc(/C=C/c2ccccc2)oc1NCCCN1CCOCC1 | 0.1 | 35.9* | 1.0 | -14.6 | 1.7 | 0.0
Cc1ccc(CNC(=O)C2CCN(S(=O)(=O)c3ccc4c(c3)CC(C)N4C(=O)C3CCC3)CC2)o1 (stereo not given) | -3.1 | -4.0 | -6.1 | 0.5 | -2.5 | 2.0
Clc1ccc(C(c2ccccc2Cl)C(Cl)Cl)cc1 (stereo not given) | 0.8 | 0.1 | 3.8 | 48.2* | 1.6 | 0.0
O=C(c1cccs1)N1CC=C(c2ccccc2)CC1 | -0.8 | / | -5.8 | -2.0 | -2.0 | 7.0
